This passage reports mortality results from ChEMBL document CHEMBL3046492, “Synthesis, insecticidal, and acaricidal activities of novel 2-aryl-pyrrole derivatives containing ester groups” (2008).

Usually mortality stands for the percentage killed.

Common to all, as to format: functional
The test system of experiment [1] is Tetranychus cinnabarinus. The experiment can be described thus: Acaricidal activity against adult Tetranychus cinnabarinus (carmine spider mite) in sieva bean plants assessed as mortality at 200 mg/kg treated for 3 secs measured after 2 days. The conditions noted are these: 48 h.
The subject of experiment [2] is Culex pipiens pallens. The experiment is described as follows: Insecticidal activity against fourth-instar larval stage of Culex pipiens pallens (mosquito) assessed as mortality at 0.25 mg/kg at 25 +/-1 degC after 2 days. The conditions noted are these: 48 h. The essentials:
(§1)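 Test solutions were prepared by adding 1 mL of each concentrated dilution to 99 mL water. Bioassays were run at 25 ± 1 °C on laboratory-reared insects.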

Experiment [3] concerns Tetranychus cinnabarinus. The experiment is described as follows: Acaricidal activity against adult Tetranychus cinnabarinus (carmine spider mite) in sieva bean plants assessed as mortality at 50 mg/kg treated for 3 secs measured after 2 days. Particulars: 48 h.
The test system of experiment [4] is Mythimna separata. The experiment is described as follows: Insecticidal activity against fourth-instar larval stage of Mythimna separata (Oriental armyworm) in compound pretreated corn leaves assessed as mortality at 10 mg/kg at 25 +/-1 degC measured after 2 days.
The test system of experiment [5] is Culex pipiens pallens. The experiment is described as follows: Insecticidal activity against fourth-instar larval stage of Culex pipiens pallens (mosquito) assessed as mortality at 0.50 mg/kg at 25 +/-1 degC after 2 days. Particulars: 48 h. The essentials:
as §1

Experiment [6] deals with Mythimna separata. The experiment can be described thus: Insecticidal activity against fourth-instar larval stage of Mythimna separata (Oriental armyworm) in compound pretreated corn leaves assessed as mortality at 20 mg/kg at 25 +/-1 degC measured after 2 days.
Experiment [7] relates to Mythimna separata. The experiment is described as follows: Insecticidal activity against fourth-instar larval stage of Mythimna separata (Oriental armyworm) in compound pretreated corn leaves assessed as mortality at 5 mg/kg at 25 +/-1 degC measured after 2 days.
For experiment [8], the system named is Culex pipiens pallens. The experiment is described as follows: Insecticidal activity against fourth-instar larval stage of Culex pipiens pallens (mosquito) assessed as mortality at 0.10 mg/kg at 25 +/-1 degC after 2 days. The conditions noted are these: 48 h. The method in brief:
as §1

Experiment [9] concerns Tetranychus cinnabarinus. The experiment is described as follows: Acaricidal activity against adult Tetranychus cinnabarinus (carmine spider mite) in sieva bean plants assessed as mortality at 100 mg/kg treated for 3 secs measured after 2 days. Particulars: 48 h.

For the compound `CCCC(=O)OCn1c(-c2ccc(Cl)cc2)c(C#N)c(Br)c1C(F)(F)F`, the mortality at 200 mg/kg with Tetranychus cinnabarinus [1] came out at 100%. In addition, the mortality at 0.25 mg/kg in the experiment on Culex pipiens pallens [2] came to 100%. For the same compound, the mortality at 50 mg/kg with Tetranychus cinnabarinus [3] turned out to be 100%. In the experiment on Mythimna separata [4], the mortality at 10 mg/kg was found to be 100%. Moreover, the mortality at 0.5 mg/kg in the experiment with Culex pipiens pallens [5] stood at 100%. The mortality at 20 mg/kg in the experiment on Mythimna separata [6] turned out to be 100%. The mortality at 5 mg/kg in the experiment on Mythimna separata [7] amounted to 0%. In addition, the mortality at 0.1 mg/kg in the experiment on Culex pipiens pallens [8] came to 100%. The mortality at 100 mg/kg with Tetranychus cinnabarinus [9] worked out at 100%.
With `Cc1ccc(C(=O)OCn2c(-c3ccc(Cl)cc3)c(C#N)c(Br)c2C(F)(F)F)cc1`, in the experiment on Tetranychus cinnabarinus [1], the mortality at 200 mg/kg worked out at 100%. For the same compound, the mortality at 0.25 mg/kg with Culex pipiens pallens [2] came out at 100%. In addition, the mortality at 50 mg/kg with Tetranychus cinnabarinus [3] was 100%. Further, in the experiment with Mythimna separata [4], the mortality at 10 mg/kg came out at 100%. For the same compound, the mortality at 0.5 mg/kg in the experiment with Culex pipiens pallens [5] stood at 100%. Besides, the mortality at 20 mg/kg in the experiment on Mythimna separata [6] was 100%. In addition, in the experiment with Mythimna separata [7], the mortality at 5 mg/kg turned out to be 0%. Further, the mortality at 0.1 mg/kg with Culex pipiens pallens [8] is 100%. Besides, the mortality at 100 mg/kg in the experiment with Tetranychus cinnabarinus [9] is 100%.
As for `N#Cc1c(Br)c(C(F)(F)F)n(COC(=O)c2ccc([N+](=O)[O-])cc2)c1-c1ccc(Cl)cc1`, in the experiment with Tetranychus cinnabarinus [1], the mortality at 200 mg/kg turned out to be 95%. In addition, the mortality at 0.25 mg/kg with Culex pipiens pallens [2] is 60%. The mortality at 50 mg/kg in the experiment with Tetranychus cinnabarinus [3] came to 92%. Further, in the experiment on Mythimna separata [4], the mortality at 10 mg/kg stood at 50%. The mortality at 0.5 mg/kg in the experiment on Culex pipiens pallens [5] was 100%. The mortality at 20 mg/kg in the experiment on Mythimna separata [6] came to 100%. The mortality at 5 mg/kg in the experiment with Mythimna separata [7] came out at 0%. Moreover, in the experiment on Culex pipiens pallens [8], the mortality at 0.1 mg/kg is 20%. Also, the mortality at 100 mg/kg with Tetranychus cinnabarinus [9] is 93%.
Consider `N#Cc1c(Br)c(C(F)(F)F)n(COC(=O)c2ccccc2)c1-c1ccc(Cl)cc1`, for which, in the experiment with Tetranychus cinnabarinus [1], the mortality at 200 mg/kg came to 100%. The mortality at 0.25 mg/kg with Culex pipiens pallens [2] was found to be 20%. In addition, the mortality at 50 mg/kg in the experiment on Tetranychus cinnabarinus [3] amounted to 100%. The mortality at 10 mg/kg in the experiment with Mythimna separata [4] worked out at 60%. Further, the mortality at 0.5 mg/kg with Culex pipiens pallens [5] was 100%. In the experiment on Mythimna separata [6], the mortality at 20 mg/kg was 100%. In addition, in the experiment on Mythimna separata [7], the mortality at 5 mg/kg was determined as 0%. The mortality at 0.1 mg/kg with Culex pipiens pallens [8] is 10%. The mortality at 100 mg/kg in the experiment with Tetranychus cinnabarinus [9] turned out to be 100%.
For the compound `CC(Oc1cccc(Cl)c1)C(=O)OCn1c(-c2ccc(Cl)cc2)c(C#N)c(Br)c1C(F)(F)F` (centres undefined), the mortality at 200 mg/kg with Tetranychus cinnabarinus [1] stood at 98%. The mortality at 0.25 mg/kg in the experiment with Culex pipiens pallens [2] was found to be 100%. For the same compound, in the experiment with Tetranychus cinnabarinus [3], the mortality at 50 mg/kg amounted to 93%. Further, the mortality at 10 mg/kg with Mythimna separata [4] worked out at 45%. For the same compound, the mortality at 0.5 mg/kg in the experiment with Culex pipiens pallens [5] came to 100%. The mortality at 20 mg/kg in the experiment on Mythimna separata [6] was found to be 100%. In the experiment on Mythimna separata [7], the mortality at 5 mg/kg came to 0%. Also, the mortality at 0.1 mg/kg in the experiment with Culex pipiens pallens [8] is 100%. Moreover, the mortality at 100 mg/kg with Tetranychus cinnabarinus [9] came to 93%.
In the case of `CCCCC(=O)OCn1c(-c2ccc(Cl)cc2)c(C#N)c(Br)c1C(F)(F)F`, in the experiment on Tetranychus cinnabarinus [1], the mortality at 200 mg/kg was 100%. For the same compound, in the experiment on Culex pipiens pallens [2], the mortality at 0.25 mg/kg was found to be 100%. For the same compound, in the experiment on Tetranychus cinnabarinus [3], the mortality at 50 mg/kg was determined as 100%. Further, the mortality at 10 mg/kg with Mythimna separata [4] worked out at 100%. The mortality at 0.5 mg/kg in the experiment on Culex pipiens pallens [5] was 100%. In the experiment on Mythimna separata [6], the mortality at 20 mg/kg amounted to 100%. For the same compound, in the experiment on Mythimna separata [7], the mortality at 5 mg/kg amounted to 0%. Further, the mortality at 0.1 mg/kg in the experiment on Culex pipiens pallens [8] came to 100%. Further, the mortality at 100 mg/kg with Tetranychus cinnabarinus [9] worked out at 100%.
For `CCC(=O)OCn1c(-c2ccc(Cl)cc2)c(C#N)c(Br)c1C(F)(F)F`, in the experiment on Tetranychus cinnabarinus [1], the mortality at 200 mg/kg stood at 100%. In addition, the mortality at 0.25 mg/kg in the experiment on Culex pipiens pallens [2] was determined as 100%. In the experiment with Tetranychus cinnabarinus [3], the mortality at 50 mg/kg was determined as 88%. Besides, the mortality at 10 mg/kg in the experiment on Mythimna separata [4] came to 90%. Moreover, in the experiment with Culex pipiens pallens [5], the mortality at 0.5 mg/kg was found to be 100%. Further, in the experiment on Mythimna separata [6], the mortality at 20 mg/kg was found to be 100%. The mortality at 5 mg/kg in the experiment on Mythimna separata [7] turned out to be 0%. Also, the mortality at 0.1 mg/kg in the experiment with Culex pipiens pallens [8] is 100%. In the experiment on Tetranychus cinnabarinus [9], the mortality at 100 mg/kg amounted to 92%.
For `Cc1cccc(OC(C)C(=O)OCn2c(-c3ccc(Cl)cc3)c(C#N)c(Br)c2C(F)(F)F)c1` (centres undefined), in the experiment with Tetranychus cinnabarinus [1], the mortality at 200 mg/kg came out at 100%. Moreover, in the experiment with Culex pipiens pallens [2], the mortality at 0.25 mg/kg came to 100%. In addition, the mortality at 50 mg/kg with Tetranychus cinnabarinus [3] was determined as 96%. Moreover, the mortality at 10 mg/kg in the experiment with Mythimna separata [4] came to 40%. For the same compound, in the experiment with Culex pipiens pallens [5], the mortality at 0.5 mg/kg is 100%. Also, in the experiment with Mythimna separata [6], the mortality at 20 mg/kg turned out to be 100%. For the same compound, the mortality at 5 mg/kg with Mythimna separata [7] is 0%. Besides, the mortality at 0.1 mg/kg in the experiment with Culex pipiens pallens [8] stood at 100%. For the same compound, in the experiment with Tetranychus cinnabarinus [9], the mortality at 100 mg/kg is 98%.
For `CC(C)C(=O)OCn1c(-c2ccc(Cl)cc2)c(C#N)c(Br)c1C(F)(F)F`, the mortality at 200 mg/kg in the experiment on Tetranychus cinnabarinus [1] came out at 100%. For the same compound, in the experiment with Tetranychus cinnabarinus [3], the mortality at 50 mg/kg amounted to 100%. For the same compound, the mortality at 10 mg/kg in the experiment with Mythimna separata [4] came out at 100%. The mortality at 20 mg/kg in the experiment on Mythimna separata [6] is 100%. The mortality at 5 mg/kg in the experiment on Mythimna separata [7] was determined as 0%. In the experiment on Tetranychus cinnabarinus [9], the mortality at 100 mg/kg is 100%.
Turning to `N#Cc1c(Br)c(C(F)(F)F)n(COC(=O)C(=O)c2ccccc2)c1-c1ccc(Cl)cc1`, the mortality at 200 mg/kg with Tetranychus cinnabarinus [1] was 100%. In addition, in the experiment with Tetranychus cinnabarinus [3], the mortality at 50 mg/kg was 79%. Besides, the mortality at 10 mg/kg in the experiment with Mythimna separata [4] stood at 60%. Moreover, the mortality at 20 mg/kg with Mythimna separata [6] is 100%. Besides, the mortality at 5 mg/kg with Mythimna separata [7] is 0%. The mortality at 100 mg/kg in the experiment with Tetranychus cinnabarinus [9] is 88%.
